Columns and labels:
[1] = Clearance in mouse liver microsome at 1 uM after 30 mins by LC/MS analysis in the presence of NADPH; format: ADME; details: liver microsomes
Procedure, shortened: (§1)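 Compound at 1 μM incubated with human or mouse liver microsomes (0.5 mg protein/mL) in 50 mM phosphate buffer pH 7.4 with 1 mM NADPH, 37 °C, 30 min. Stopped with acetonitrile, centrifuged. Remaining compound in the supernatant quantified by LC/MS.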

[2] = Clearance in human liver microsome at 1 uM after 30 mins by LC/MS analysis in the presence of NADPH; format: ADME; details: liver microsomes; procedure, shortened: as §1
[3] = target: Hepatocyte growth factor receptor (Homo sapiens, UniProt P08581); assay: Inhibition of MET activity by TR-FRET assay
[4] = target: Mast/stem cell growth factor receptor Kit (Homo sapiens, UniProt P10721); assay: Inhibition of KIT activity by TR-FRET assay
[5] = target: ALK tyrosine kinase receptor (Homo sapiens, UniProt Q9UM73)
[6] = target: Vascular endothelial growth factor receptor 2 (Homo sapiens, UniProt P35968); assay: Inhibition of KDR activity by TR-FRET assay
KARPAS-299 [7] = assay: cells; details: Homo sapiens, KARPAS-299, 96 h
[8] = Half-life in cynomolgus monkey at 0.5 mg/kg, iv; format: ADME, organism-based, Macaca fascicularis; design: dose 0.5 mg/kg, route intravenous; details: in vivo
Procedure, shortened: (§2)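 Fasted cynomolgus monkeys, n = 2 per route, given 0.5 mg/kg po or iv in 20% EtOH, 10% Cremophor EL, 15% PEG400, 15% HPCD, 0.02 mol/L HCl in water. Heparinized blood taken at 0.08–48 h (iv) or 0.50–48 h (po). Plasma stored at −80 °C, analyzed by LC-MS/MS. Parameters from noncompartmental analysis.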

[9] = Volume of distribution at steady state in cynomolgus monkey at 0.5 mg/kg, iv; format: ADME, organism-based, Macaca fascicularis; design: dose 0.5 mg/kg, route intravenous; details: in vivo, read-out: Vdss; procedure, shortened: as §2
[10] = Total clearance in cynomolgus monkey at 0.5 mg/kg, iv; format: ADME, organism-based, Macaca fascicularis; design: dose 0.5 mg/kg, route intravenous; details: in vivo; procedure, shortened: as §2
[11] = Half-life in cynomolgus monkey at 0.5 mg/kg, po; format: ADME, organism-based, Macaca fascicularis; design: dose 0.5 mg/kg, route oral; details: in vivo; procedure, shortened: as §2
[12] = Cmax in cynomolgus monkey at 0.5 mg/kg, po; format: ADME, organism-based, Macaca fascicularis; design: dose 0.5 mg/kg, route oral; details: in vivo; procedure, shortened: as §2
[13] = AUC in cynomolgus monkey at 0.5 mg/kg, po; format: ADME, organism-based, Macaca fascicularis; design: dose 0.5 mg/kg, route oral; details: plasma; procedure, shortened: as §2
[14] = Oral bioavailability in cynomolgus monkey at 0.5 mg/kg; format: ADME, organism-based, Macaca fascicularis; details: in vivo; procedure, shortened: as §2
KARPAS-299 [15] = assay: Antitumor activity against human KARPAS299 xenografted in po dosed SCID mouse assessed as decrease in tumor volume; format: functional, organism-based
Procedure, shortened: (§3)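 KARPAS-299 grown as sc tumors in SCID mice. Dosing started when tumors reached about 200 mm³, with four mice per group randomized. Vehicle or compound given by oral sonde once daily for 11 days; vehicle 10% DMSO, 10% Cremophor EL, 15% PEG400, 15% HPCD. Tumor volume taken as (L × W²)/2, measured twice weekly. TGI = [1 − (T − T₀)/(C − C₀)] × 100.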

[16] = target: RAF proto-oncogene serine/threonine-protein kinase (Homo sapiens, UniProt P04049); assay: Inhibition of Raf-1 activity assessed as MEK1/2 phosphorylation
Procedure, shortened: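 Raf-1 activity read as phosphorylation of MEK1/2, detected with europium-labelled anti-phospho-MEK1/2 (Ser217/221) antibody.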

[17] = target: T1, Protein kinase C beta type (Homo sapiens, UniProt P05771); assay: Inhibition of PKCb2 activity by fluorescence polarization assay
[18] = target: T1, Protein kinase C beta type; assay: Inhibition of PKCb1 activity by fluorescence polarization assay
[19] = target: Protein kinase C alpha type (Homo sapiens, UniProt P17252); assay: Inhibition of PKCA activity by fluorescence polarization assay
Aurora kinase A = target: T2, Aurora kinase A (Homo sapiens, UniProt O14965); assay: Inhibition of Aurora-A activity by fluorescence polarization assay
T2 sequence (O14965 whole entry): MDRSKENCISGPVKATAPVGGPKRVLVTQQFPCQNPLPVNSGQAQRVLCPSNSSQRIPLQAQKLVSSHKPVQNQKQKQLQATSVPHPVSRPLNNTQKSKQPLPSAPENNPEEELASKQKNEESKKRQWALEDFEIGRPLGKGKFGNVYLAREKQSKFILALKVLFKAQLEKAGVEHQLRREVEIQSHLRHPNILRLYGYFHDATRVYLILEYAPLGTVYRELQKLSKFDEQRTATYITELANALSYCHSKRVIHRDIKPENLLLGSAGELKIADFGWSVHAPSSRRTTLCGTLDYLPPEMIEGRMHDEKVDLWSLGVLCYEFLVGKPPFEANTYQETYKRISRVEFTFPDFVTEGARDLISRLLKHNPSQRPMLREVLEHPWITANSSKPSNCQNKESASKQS

[20] = target: RAC-alpha serine/threonine-protein kinase (Homo sapiens, UniProt P31749); assay: Inhibition of AKT1 activity by fluorescence polarization assay
[21] = target: Receptor tyrosine-protein kinase erbB-2 (Homo sapiens, UniProt P04626); assay: Inhibition of HER2 activity by TR-FRET assay
[22] = target: Insulin-like growth factor 1 receptor (Homo sapiens, UniProt P08069); assay: Inhibition of IGF1R activity by TR-FRET assay
[23] = target: Tyrosine-protein kinase ABL1 (Homo sapiens, UniProt P00519); assay: Inhibition of ABL activity by TR-FRET assay
[24] = target: Fibroblast growth factor receptor 2 (Homo sapiens, UniProt P21802); assay: Inhibition of FGFR2 activity by TR-FRET assay
[25] = target: Proto-oncogene tyrosine-protein kinase Src (Homo sapiens, UniProt P12931); assay: Inhibition of SRC activity by TR-FRET assay
Insulin receptor = Insulin receptor (Homo sapiens, UniProt P06213); assay: Inhibition of INSR activity by TR-FRET assay
KARPAS-299 [26] = assay: Antitumor activity against human KARPAS299 xenografted in SCID mouse assessed as tumor growth inhibition at 2 mg/kg, po administered for 11 days after 8 days of tumor implantation; format: functional; details: read-out: TGI; procedure, shortened: as §3
KARPAS-299 [27] = assay: Antitumor activity against human KARPAS299 xenografted in SCID mouse assessed as tumor growth inhibition at 6 mg/kg, po administered for 11 days after 8 days of tumor implantation; format: functional; details: read-out: TGI; procedure, shortened: as §3
KARPAS-299 [28] = assay: Antitumor activity against human KARPAS299 xenografted in SCID mouse assessed as tumor growth inhibition at 20 mg/kg, po administered for 11 days after 8 days of tumor implantation; format: functional; details: read-out: TGI; procedure, shortened: as §3

Sequence of Vascular endothelial growth factor receptor 2 (P35968 whole entry): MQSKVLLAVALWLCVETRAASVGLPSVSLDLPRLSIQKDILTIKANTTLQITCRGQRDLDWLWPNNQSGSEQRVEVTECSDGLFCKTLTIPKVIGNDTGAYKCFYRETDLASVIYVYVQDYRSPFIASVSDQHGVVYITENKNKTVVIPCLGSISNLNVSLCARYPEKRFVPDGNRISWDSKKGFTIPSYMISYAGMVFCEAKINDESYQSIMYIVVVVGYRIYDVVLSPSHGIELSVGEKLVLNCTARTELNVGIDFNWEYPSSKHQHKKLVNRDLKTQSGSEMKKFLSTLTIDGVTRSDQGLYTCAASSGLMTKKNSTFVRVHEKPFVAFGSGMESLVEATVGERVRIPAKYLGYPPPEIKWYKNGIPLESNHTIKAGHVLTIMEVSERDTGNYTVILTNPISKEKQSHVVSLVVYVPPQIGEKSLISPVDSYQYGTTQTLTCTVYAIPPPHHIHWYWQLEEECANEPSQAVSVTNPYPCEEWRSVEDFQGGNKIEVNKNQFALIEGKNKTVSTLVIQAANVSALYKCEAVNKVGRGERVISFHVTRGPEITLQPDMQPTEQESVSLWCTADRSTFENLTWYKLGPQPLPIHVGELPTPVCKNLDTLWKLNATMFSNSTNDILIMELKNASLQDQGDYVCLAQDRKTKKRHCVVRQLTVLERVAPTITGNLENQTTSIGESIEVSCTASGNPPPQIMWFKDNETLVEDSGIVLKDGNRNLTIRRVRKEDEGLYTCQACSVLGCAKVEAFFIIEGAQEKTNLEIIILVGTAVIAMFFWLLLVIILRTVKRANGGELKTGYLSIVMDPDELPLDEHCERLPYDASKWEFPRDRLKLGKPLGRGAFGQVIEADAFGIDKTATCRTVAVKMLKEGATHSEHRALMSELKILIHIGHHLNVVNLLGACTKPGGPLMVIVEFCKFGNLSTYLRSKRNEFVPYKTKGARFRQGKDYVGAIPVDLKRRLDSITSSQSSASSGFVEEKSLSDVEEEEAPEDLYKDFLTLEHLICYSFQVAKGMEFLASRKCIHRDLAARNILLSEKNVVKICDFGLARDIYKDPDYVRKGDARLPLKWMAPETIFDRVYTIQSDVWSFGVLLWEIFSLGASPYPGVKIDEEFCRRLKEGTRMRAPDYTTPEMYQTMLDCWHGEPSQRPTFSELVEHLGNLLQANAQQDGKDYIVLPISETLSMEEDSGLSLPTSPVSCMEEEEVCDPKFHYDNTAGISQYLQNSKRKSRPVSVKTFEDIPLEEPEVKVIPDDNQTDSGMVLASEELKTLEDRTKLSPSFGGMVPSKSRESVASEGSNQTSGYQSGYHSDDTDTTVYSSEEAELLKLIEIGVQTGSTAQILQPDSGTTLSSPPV
Sequence of ALK tyrosine kinase receptor (Q9UM73 whole entry): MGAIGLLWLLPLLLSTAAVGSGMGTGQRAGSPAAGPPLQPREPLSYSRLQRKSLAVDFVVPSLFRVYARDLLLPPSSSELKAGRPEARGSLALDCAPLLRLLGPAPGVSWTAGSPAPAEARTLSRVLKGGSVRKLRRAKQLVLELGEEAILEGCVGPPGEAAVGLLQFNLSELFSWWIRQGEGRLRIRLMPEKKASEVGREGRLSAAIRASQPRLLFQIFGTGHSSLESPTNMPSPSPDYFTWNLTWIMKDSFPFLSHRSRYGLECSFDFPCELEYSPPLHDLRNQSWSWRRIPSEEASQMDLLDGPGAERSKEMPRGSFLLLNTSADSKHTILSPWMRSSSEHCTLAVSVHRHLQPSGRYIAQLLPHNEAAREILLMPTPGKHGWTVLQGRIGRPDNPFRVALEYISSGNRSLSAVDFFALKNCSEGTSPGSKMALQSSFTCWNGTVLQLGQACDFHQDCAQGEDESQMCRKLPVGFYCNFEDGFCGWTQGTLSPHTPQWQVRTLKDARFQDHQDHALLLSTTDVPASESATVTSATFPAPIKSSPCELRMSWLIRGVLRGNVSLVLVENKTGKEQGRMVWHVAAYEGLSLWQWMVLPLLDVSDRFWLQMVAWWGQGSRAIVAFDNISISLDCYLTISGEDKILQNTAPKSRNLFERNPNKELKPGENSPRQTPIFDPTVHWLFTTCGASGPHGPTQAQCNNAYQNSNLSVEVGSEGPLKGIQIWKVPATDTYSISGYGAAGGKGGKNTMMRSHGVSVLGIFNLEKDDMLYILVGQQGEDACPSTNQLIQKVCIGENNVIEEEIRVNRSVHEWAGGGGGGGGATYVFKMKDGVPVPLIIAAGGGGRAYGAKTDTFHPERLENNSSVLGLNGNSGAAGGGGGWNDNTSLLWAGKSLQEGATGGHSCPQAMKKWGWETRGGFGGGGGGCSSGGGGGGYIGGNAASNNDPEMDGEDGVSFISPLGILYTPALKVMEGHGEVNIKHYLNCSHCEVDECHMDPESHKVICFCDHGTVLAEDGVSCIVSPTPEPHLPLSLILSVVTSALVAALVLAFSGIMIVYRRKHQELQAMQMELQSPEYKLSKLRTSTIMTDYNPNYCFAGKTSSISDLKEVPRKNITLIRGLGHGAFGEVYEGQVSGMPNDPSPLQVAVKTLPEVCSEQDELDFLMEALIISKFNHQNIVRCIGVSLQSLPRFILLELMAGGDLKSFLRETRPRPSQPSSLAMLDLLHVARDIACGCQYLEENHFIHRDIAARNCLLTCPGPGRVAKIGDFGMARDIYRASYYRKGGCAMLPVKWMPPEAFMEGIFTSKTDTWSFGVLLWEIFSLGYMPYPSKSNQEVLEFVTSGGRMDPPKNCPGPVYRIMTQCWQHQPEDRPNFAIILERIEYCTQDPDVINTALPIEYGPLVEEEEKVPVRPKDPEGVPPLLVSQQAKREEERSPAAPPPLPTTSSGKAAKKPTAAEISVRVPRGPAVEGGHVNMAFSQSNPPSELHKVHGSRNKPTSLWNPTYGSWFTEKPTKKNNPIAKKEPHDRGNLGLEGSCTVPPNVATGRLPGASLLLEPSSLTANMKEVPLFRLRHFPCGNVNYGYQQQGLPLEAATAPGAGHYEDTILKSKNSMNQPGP
Sequence of Mast/stem cell growth factor receptor Kit (P10721 whole entry): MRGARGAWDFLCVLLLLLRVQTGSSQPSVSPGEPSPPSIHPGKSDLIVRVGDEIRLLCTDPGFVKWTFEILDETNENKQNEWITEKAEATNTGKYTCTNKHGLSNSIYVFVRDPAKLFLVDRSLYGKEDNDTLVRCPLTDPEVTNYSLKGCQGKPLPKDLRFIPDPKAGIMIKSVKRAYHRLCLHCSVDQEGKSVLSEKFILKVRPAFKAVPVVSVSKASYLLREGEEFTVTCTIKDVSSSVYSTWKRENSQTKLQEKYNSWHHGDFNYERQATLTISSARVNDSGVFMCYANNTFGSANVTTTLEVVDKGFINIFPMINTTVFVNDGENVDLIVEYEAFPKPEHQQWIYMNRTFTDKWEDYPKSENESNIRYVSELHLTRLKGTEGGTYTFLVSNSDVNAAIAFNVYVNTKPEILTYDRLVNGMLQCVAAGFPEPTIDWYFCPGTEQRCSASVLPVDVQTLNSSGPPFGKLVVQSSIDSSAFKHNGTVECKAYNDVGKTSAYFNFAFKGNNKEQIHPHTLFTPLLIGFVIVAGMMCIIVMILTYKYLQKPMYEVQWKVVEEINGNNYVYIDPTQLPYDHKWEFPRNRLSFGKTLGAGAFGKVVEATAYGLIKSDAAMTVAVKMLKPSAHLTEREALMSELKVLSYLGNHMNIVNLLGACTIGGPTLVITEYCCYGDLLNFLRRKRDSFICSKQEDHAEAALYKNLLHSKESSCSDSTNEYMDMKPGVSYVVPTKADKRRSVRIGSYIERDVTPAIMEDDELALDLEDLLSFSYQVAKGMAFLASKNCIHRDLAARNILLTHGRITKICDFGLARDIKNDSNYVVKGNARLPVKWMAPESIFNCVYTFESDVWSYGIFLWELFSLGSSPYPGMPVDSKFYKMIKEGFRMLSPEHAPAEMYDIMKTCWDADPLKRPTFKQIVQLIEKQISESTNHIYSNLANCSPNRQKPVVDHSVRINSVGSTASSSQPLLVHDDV
T1 sequence (P05771 whole entry): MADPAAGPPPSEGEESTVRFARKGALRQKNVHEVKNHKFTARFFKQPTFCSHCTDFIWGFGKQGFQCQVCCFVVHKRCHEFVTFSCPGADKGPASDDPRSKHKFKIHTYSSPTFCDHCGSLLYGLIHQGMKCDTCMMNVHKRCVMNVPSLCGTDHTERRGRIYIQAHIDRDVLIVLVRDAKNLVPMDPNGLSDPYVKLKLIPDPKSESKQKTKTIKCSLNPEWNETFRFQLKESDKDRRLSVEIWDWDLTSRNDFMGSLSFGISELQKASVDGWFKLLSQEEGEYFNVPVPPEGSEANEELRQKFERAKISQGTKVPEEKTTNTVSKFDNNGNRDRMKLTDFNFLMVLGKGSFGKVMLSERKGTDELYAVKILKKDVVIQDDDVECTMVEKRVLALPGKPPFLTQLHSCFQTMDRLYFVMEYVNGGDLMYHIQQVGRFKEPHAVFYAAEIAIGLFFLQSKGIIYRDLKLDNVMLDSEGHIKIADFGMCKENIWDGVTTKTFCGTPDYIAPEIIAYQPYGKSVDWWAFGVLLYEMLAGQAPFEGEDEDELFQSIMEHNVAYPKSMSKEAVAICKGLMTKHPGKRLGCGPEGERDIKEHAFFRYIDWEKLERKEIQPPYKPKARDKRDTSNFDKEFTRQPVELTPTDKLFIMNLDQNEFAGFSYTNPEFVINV
Sequence of RAC-alpha serine/threonine-protein kinase (P31749 whole entry): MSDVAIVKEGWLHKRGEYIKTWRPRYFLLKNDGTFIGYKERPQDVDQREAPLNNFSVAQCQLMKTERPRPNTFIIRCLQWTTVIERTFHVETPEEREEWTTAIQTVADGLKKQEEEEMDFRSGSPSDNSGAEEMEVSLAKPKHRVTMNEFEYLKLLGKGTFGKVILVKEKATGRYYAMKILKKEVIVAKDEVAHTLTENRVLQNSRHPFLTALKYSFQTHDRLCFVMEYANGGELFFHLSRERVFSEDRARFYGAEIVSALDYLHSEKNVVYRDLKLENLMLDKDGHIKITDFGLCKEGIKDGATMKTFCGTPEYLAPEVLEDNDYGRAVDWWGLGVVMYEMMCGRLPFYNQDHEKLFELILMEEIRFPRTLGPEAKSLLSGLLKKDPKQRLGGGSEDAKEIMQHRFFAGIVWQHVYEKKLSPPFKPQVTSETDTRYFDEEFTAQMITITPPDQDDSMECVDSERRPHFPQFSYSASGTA

Q: Which results are given for `CCCc1cc2c(cc1N1CCN(C3COC3)CC1)C(C)(C)c1[nH]c3cc(C#N)ccc3c1C2=O`?
A: microsomal CLint at 1 µM [1]: 4.7 µL/min/mg; microsomal CLint at 1 µM [2]: 19.4 µL/min/mg; IC50 [3]: > 5000 nM; IC50 [4]: > 5000 nM; IC50 [5]: 15.1 nM; IC50 [6]: > 5000 nM; IC50 (KARPAS-299 [7]): 25.3 nM

Q: For `CCc1cc2c(cc1N1CCN(C3COC3)CC1)C(C)(C)c1[nH]c3cc(C#N)ccc3c1C2=O`, which half-life [8] is on record?
A: Its half-life is 5.3 h.

Q: What about the Vd [9] of the same molecule?
A: The Vd was 0.296 L/kg.

Q: What about the clearance [10] of the same molecule?
A: Its clearance is 0.73 mL/min/kg.

Q: What about the half-life [11] of the same molecule?
A: The half-life was 6.25 h.

Q: What about the Cmax [12] of the same molecule?
A: Its Cmax is 327 ng/mL.

Q: What about the AUC [13] of the same molecule?
A: The AUC was 3270 ng·h/mL.

Q: And the bioavailability [14]?
A: The bioavailability was 28.2%.

Q: And the microsomal CLint at 1 µM [1]?
A: Its microsomal CLint at 1 µM is 4.5 µL/min/mg.

Q: What about the microsomal CLint at 1 µM [2] of the same molecule?
A: Its microsomal CLint at 1 µM is 17 µL/min/mg.

Q: And the Activity (KARPAS-299 [15])?
A: The Activity was “Dose-dependent effect”.

Q: And the IC50 [16]?
A: The IC50 was > 50000 nM.

Q: What about the IC50 [17] of the same molecule?
A: The IC50 was > 50000 nM.

Q: What about the IC50 [18] of the same molecule?
A: Its IC50 is > 50000 nM.

Q: And the IC50 [19]?
A: Its IC50 is > 50000 nM.

Q: What about the IC50 (Aurora kinase A) of the same molecule?
A: Its IC50 is > 50000 nM.

Q: And the IC50 [20]?
A: Its IC50 is > 50000 nM.

Q: And the IC50 [21]?
A: Its IC50 is > 50000 nM.

Q: And the IC50 [22]?
A: Its IC50 is > 50000 nM.

Q: What about the IC50 [23] of the same molecule?
A: The IC50 was > 50000 nM.

Q: And the IC50 [24]?
A: The IC50 was > 50000 nM.

Q: What about the IC50 [25] of the same molecule?
A: The IC50 was > 50000 nM.

Q: What about the IC50 (Insulin receptor) of the same molecule?
A: The IC50 was 460 nM.

Q: What about the IC50 [3] of the same molecule?
A: Its IC50 is > 5000 nM.

Q: What about the IC50 [4] of the same molecule?
A: The IC50 was > 5000 nM.

Q: And the IC50 [6]?
A: Its IC50 is > 5000 nM.

Q: What about the inhibition in vivo at 2 mg/kg (KARPAS-299 [26]) of the same molecule?
A: Its inhibition in vivo at 2 mg/kg is 49%.

Q: What about the inhibition in vivo at 6 mg/kg (KARPAS-299 [27]) of the same molecule?
A: The inhibition in vivo at 6 mg/kg was 103%.

Q: And the inhibition in vivo at 20 mg/kg (KARPAS-299 [28])?
A: The inhibition in vivo at 20 mg/kg was 119%.

Q: What about the IC50 (KARPAS-299 [7]) of the same molecule?
A: The IC50 was 12.8 nM.

Q: Which results are given for `C#Cc1cc2c(cc1N1CCN(C3COC3)CC1)C(C)(C)c1[nH]c3cc(C#N)ccc3c1C2=O`?
A: microsomal CLint at 1 µM [1]: 2.1 µL/min/mg; microsomal CLint at 1 µM [2]: 18.9 µL/min/mg; IC50 [3]: > 5000 nM; IC50 [4]: 2420 nM; IC50 [5]: 2.7 nM; IC50 [6]: 455 nM

Q: Which microsomal CLint at 1 µM [1] does the source give for `CC1(C)c2cc(N3CCN(C4COC4)CC3)c(CCC3CCCC3)cc2C(=O)c2c1[nH]c1cc(C#N)ccc21` here?
A: Its microsomal CLint at 1 µM is 44.7 µL/min/mg.

Q: What about the microsomal CLint at 1 µM [2] of the same molecule?
A: Its microsomal CLint at 1 µM is 17.8 µL/min/mg.

Q: What about the IC50 [3] of the same molecule?
A: The IC50 was > 5000 nM.

Q: What about the IC50 [4] of the same molecule?
A: Its IC50 is > 5000 nM.

Q: What about the IC50 [6] of the same molecule?
A: The IC50 was > 5000 nM.

Q: And the IC50 (KARPAS-299 [7])?
A: Its IC50 is 544 nM.

Q: Which results are given for `CC1(C)c2cc(N3CCN(C4COC4)CC3)ccc2C(=O)c2c1[nH]c1cc(C#N)ccc21`?
A: IC50 [3]: > 5000 nM; IC50 [4]: 83.9 nM; IC50 [6]: 137 nM

Q: For `Cc1cc2c(cc1N1CCN(C3COC3)CC1)C(C)(C)c1[nH]c3cc(C#N)ccc3c1C2=O`, which microsomal CLint at 1 µM [1] is on record?
A: Its microsomal CLint at 1 µM is 7 µL/min/mg.

Q: And the microsomal CLint at 1 µM [2]?
A: Its microsomal CLint at 1 µM is 22.6 µL/min/mg.

Q: And the IC50 [3]?
A: The IC50 was > 5000 nM.

Q: What about the IC50 [4] of the same molecule?
A: Its IC50 is 49.8 nM.

Q: What about the IC50 [5] of the same molecule?
A: The IC50 was 10.6 nM.

Q: And the IC50 [6]?
A: The IC50 was 60.8 nM.

Q: And the IC50 (KARPAS-299 [7])?
A: Its IC50 is 14.8 nM.

Q: Which microsomal CLint at 1 µM [1] does the source give for `CC(C)c1cc2c(cc1N1CCN(C3COC3)CC1)C(C)(C)c1[nH]c3cc(C#N)ccc3c1C2=O` here?
A: The microsomal CLint at 1 µM was 4.1 µL/min/mg.

Q: What about the microsomal CLint at 1 µM [2] of the same molecule?
A: The microsomal CLint at 1 µM was 17.4 µL/min/mg.

Q: And the IC50 [3]?
A: Its IC50 is > 5000 nM.

Q: And the IC50 [4]?
A: The IC50 was > 5000 nM.

Q: What about the IC50 [5] of the same molecule?
A: The IC50 was 66.4 nM.

Q: What about the IC50 [6] of the same molecule?
A: The IC50 was > 5000 nM.

Q: What about the IC50 (KARPAS-299 [7]) of the same molecule?
A: Its IC50 is 118 nM.

Source: ChEMBL document CHEMBL1821705 (J Med Chem, 2011)
